In the array DNA melting data of Ke et al. (doi:10.1101/2024.01.08.574731):

Assays:
[1] = melting temperature; fluorescence melt of hairpins on a sequencing array, two-state fit, raised by 9.35 °C to match UV melts; conditions: sodium 0.088 M
Method in brief: (§1)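 Cy3 fluorescence of library hairpins on a sequenced MiSeq flow cell, with annealed Cy3 and quencher oligos, was imaged in 50 mM Na-HEPES pH 8.0, 25 mM NaCl in 2.5 °C steps up to 60 °C. Signals were normalised to pre-quench Cy3 and to control variants. Melting temperature and folding enthalpy came from bootstrapped two-state fits, inverse-variance combined over four replicates. Fitted temperatures were raised by 9.35 °C to match UV melts.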

[2] = folding enthalpy; higher = less favourable; fluorescence melt of hairpins on a sequencing array, two-state fit; conditions: sodium 0.088 M
Method in brief: as §1

Sequence | Tm [1] | folding enthalpy [2]
GTCGACGAAAGTCACGAC ((((((....)))..))) | 45.4 °C | -18.6 kcal/mol
GTCGACGAAAGTCCAGAC ((((((....)))..))) | 38.9 °C | -16.1 kcal/mol
GTCGACGAAAGTCCGAC ((((((....))).))) | 51.7 °C | -21.3 kcal/mol
GTCGACGAAAGTCTAGAC ((((((....)))..))) | 42.3 °C | -24 kcal/mol
GTCGACGGAAACGCCGAC ((((.((....)).)))) | 55.3 °C | -44.7 kcal/mol
GTCGAGACGAAAGTCGAC (((..(((....)))))) | 51.4 °C | -20.9 kcal/mol
GTCGAGCCGAAAGGCGAC (((..(((....)))))) | 50.3 °C | -8.79 kcal/mol
GTCGAGCGAAAGCTAGAC (((.(((....))).))) | 60.5 °C | -33.5 kcal/mol
GTCGAGGGAAACCTCAAC ((.((((....)))).)) | 36.5 °C | -18.1 kcal/mol
GTCGATACGAAAGTAGAC (((..(((....)))))) | 35.8 °C | -20.3 kcal/mol
GTCGATGGAAACACCGAC ((((.((....)).)))) | 47.2 °C | -38 kcal/mol
GTCGCACGAAAGTGGAC (((.(((....)))))) | 49.9 °C | -18.8 kcal/mol
GTCGCAGGAAACCACGAC ((((..(....)..)))) | 35.4 °C | -28 kcal/mol
GTCGCAGGAAACCGCAAC ((.((.(....).)).)) | 25.8 °C | -12.8 kcal/mol
GTCGCATCGAAAGATGAC (((..(((....)))))) | 28.9 °C | -13.4 kcal/mol
GTCGCCGCGAAAGCGGAC (((..(((....)))))) | 32.8 °C | -6.08 kcal/mol
GTCGCGCGAAAGCGAGAC (((.(((....))).))) | 68.2 °C | -25.4 kcal/mol
GTCGCGGGAAACCGCAAC ((.((((....)))).)) | 44.1 °C | -13.3 kcal/mol
GTCGCGGGAAACCGTGAC (((.(((....))).))) | 59.8 °C | -35.2 kcal/mol
GTCGCGGGAAACTGCGAC (((((.(....).))))) | 65.3 °C | -41.2 kcal/mol
GTCGCGGGAAACTGCGGC (.(((.(....).))).) | 54.7 °C | -27.1 kcal/mol
GTCGCTCCGAAAGGAGAC (((..(((....)))))) | 34.9 °C | -10.5 kcal/mol
GTCGCTCGAAAGAGGAC (((.(((....)))))) | 45.4 °C | -18.1 kcal/mol

Sequence | Tm [1] | folding enthalpy [2]
GTCGCTCGAAAGAGTGAC (((.(((....))).))) | 62.6 °C | -43.3 kcal/mol
GTCGCTGCGAAAGCAGAC (((..(((....)))))) | 38.5 °C | -10 kcal/mol
GTCGCTGGAAACAGTGGC (.(.(((....))).).) | 45.4 °C | -27.8 kcal/mol
GTCGGACGAAAGTCGGAC (((.(((....))).))) | 58.5 °C | -32.3 kcal/mol
GTCGGACGAAAGTCTGAC (((.(((....))).))) | 61.5 °C | -40.9 kcal/mol
GTCGGAGGAAACCCCGAC (((((.(....).))))) | 53.8 °C | -33.3 kcal/mol
GTCGGCACGAAAGTGGAC (((..(((....)))))) | 34.7 °C | -12.3 kcal/mol
GTCGGCGAAAGCCACGAC ((((((....)))..))) | 56 °C | -14.4 kcal/mol
GTCGGCGAAAGCCCCGAC ((((((....)))..))) | 41.8 °C | -15.6 kcal/mol
GTCGGCGAAAGCCGGAC ((((((....))).))) | 61.1 °C | -12.4 kcal/mol
GTCGGCGAAAGCCGTGAC ((((((....)))..))) | 41.1 °C | -8.14 kcal/mol
GTCGGTCCGAAAGGAGAC (((..(((....)))))) | 36 °C | -15 kcal/mol
GTCGGTGGAAACACCAAC ((.((((....)))).)) | 39.4 °C | -18.1 kcal/mol
GTCGGTGGAAACACTGGC (.(.(((....))).).) | 42.8 °C | -27.8 kcal/mol
GTCGGTGGAAACGCCGAC (((((.(....).))))) | 63.2 °C | -50 kcal/mol
GTCGTACCGAAAGGTGAC (((..(((....)))))) | 42.8 °C | -18.6 kcal/mol
GTCGTACGAAAGTAGAC (((.(((....)))))) | 52 °C | -32.4 kcal/mol
GTCGTAGCGAAAGCTGAC (((..(((....)))))) | 46.3 °C | -19.6 kcal/mol
GTCGTAGGAAACTACAAC ((.((((....)))).)) | 30 °C | -21 kcal/mol
GTCGTCGAAAGACATGAC ((((((....)))..))) | 38.5 °C | -17.4 kcal/mol
GTCGTCGAAAGACCCGAC ((((((....)))..))) | 31.3 °C | -14.5 kcal/mol
GTCGTCGAAAGACGCGAC ((((((....)))..))) | 55.7 °C | -12.5 kcal/mol
GTCGTCGAAAGACGGAC ((((((....))).))) | 56.2 °C | -13.6 kcal/mol
